{"source": "ChEMBL document CHEMBL3091462", "about": "(J Nat Prod, 2013)", "key": {"[1]": {"system": "HCT-116", "assay": "Cell cycle arrest in human HCT116 cells assessed as accumulation at S phase at 0.1 uM after 48 hrs using propidium iodide staining by flow cytometry (reference value: 36.3 +/- 1.7%)", "type": "functional"}, "[2]": {"system": "HCT-116", "assay": "Decrease of cyclin E expression in human HCT116 cells after 24 hrs by immunoblotting", "type": "functional, cell-based", "method_in_brief": "(§1)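 HCT-116 or SW-620 cells exposed to 0–10 μM for 24 h. Cells lysed in Tris/NaCl/EDTA/1% Triton X-100 buffer with protease and phosphatase inhibitors at 4 °C, protein measured by BCA. Lysates run on 10–12.5% SDS-PAGE and immunoblotted, ECL detection. Cdk2, cyclin A and cyclin E antibodies used at 1:500; β-actin as loading control.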"}, "[3]": {"system": "SW-620", "assay": "Cell cycle arrest in human SW620 cells assessed as accumulation at G0/G1 phase at 0.5 uM after 48 hrs using propidium iodide staining by flow cytometry (reference value: 47.8 +/- 1.2%)", "type": "functional"}, "[4]": {"system": "SW-620", "assay": "Cytotoxicity against human SW620 cells at 0.5 to 10 uM", "type": "functional, cell-based", "conditions": "TDE = time-dependent effect", "method_in_brief": "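SW-620 cells seeded at 10^5 per well in RPMI 1640 + 10% FBS at 37 °C, then treated when subconfluent with 0–10 μM for 48 h (or 10 μM for 24–72 h). Ethanol vehicle, at most 0.01% v/v final. Cells trypsinized and counted on a hemocytometer. Result given as % of control, means ± SD of three experiments in triplicate.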"}, "[5]": {"system": "HCT-116", "assay": "Cell cycle arrest in human HCT116 cells assessed as accumulation at S phase after 48 hrs using propidium iodide staining by flow cytometry", "type": "functional, cell-based"}, "[6]": {"system": "SW-620", "assay": "Decrease of cyclin A expression in human SW620 cells after 24 hrs by immunoblotting", "type": "functional, cell-based", "method_in_brief": "as §1"}, "[7]": {"system": "SW-620", "assay": "Cell cycle arrest in human SW620 cells assessed as accumulation at G2/M phase at 5 uM after 48 hrs using propidium iodide staining by flow cytometry (reference value: 9.1 +/- 0.3%)", "type": "functional"}, "[8]": {"system": "SW-620", "assay": "Cell cycle arrest in human SW620 cells assessed as accumulation at G0/G1 phase at 2 uM after 48 hrs using propidium iodide staining by flow cytometry (reference value: 47.8 +/- 1.2%)", "type": "functional"}, "[9]": {"system": "HCT-116", "assay": "Cell cycle arrest in human HCT116 cells assessed as accumulation at G0/G1 phase at 0.5 uM after 48 hrs using propidium iodide staining by flow cytometry (reference value: 56.7 +/- 1.9%)", "type": "functional"}, "[10]": {"system": "HCT-116", "assay": "Cell cycle arrest in human HCT116 cells assessed as accumulation at S phase at 10 uM after 48 hrs using propidium iodide staining by flow cytometry (reference value: 36.3 +/- 1.7%)", "type": "functional"}, "[11]": {"system": "SW-620", "assay": "Decrease of Cdk2 expression in human SW620 cells after 24 hrs by immunoblotting", "type": "functional, cell-based", "method_in_brief": "as §1"}, "[12]": {"system": "SW-620", "assay": "Cytotoxicity against human SW620 cells assessed as cell growth inhibition at 10 uM after 48 hrs", "type": "functional", "conditions": "SW-620, 48 h, read-out: GI", "method_in_brief": "(§2)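 Cells seeded at 10^5 per well in RPMI 1640/10% FBS at 37 °C. Subconfluent cells exposed to 0, 0.1, 0.5, 1, 2, 5 or 10 μM for 48 h, or to 10 μM for 24, 48 and 72 h; ethanol vehicle, at most 0.01% v/v final. Cells trypsinized and counted by hemocytometer. Viability as % of control, means ± SD, three experiments in triplicate.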"}, "[13]": {"system": "SW-620", "assay": "Cell cycle arrest in human SW620 cells assessed as accumulation at S phase at 5 uM after 48 hrs using propidium iodide staining by flow cytometry (reference value: 43.1 +/- 1%)", "type": "functional"}, "[14]": {"system": "HCT-116", "assay": "Cytotoxicity against human HCT116 cells assessed as inhibition of cell viability at 10 uM after 24 hrs", "conditions": "HCT-116, 24 h"}, "[15]": {"system": "HCT-116", "assay": "Cell cycle arrest in human HCT116 cells assessed as accumulation at G0/G1 phase at 5 uM after 48 hrs using propidium iodide staining by flow cytometry (reference value: 56.7 +/- 1.9%)", "type": "functional"}, "[16]": {"system": "SW-620", "assay": "Cytotoxicity against human SW620 cells after 24 to 72 hrs", "type": "functional, cell-based", "method_in_brief": "as §2"}, "[17]": {"system": "HCT-116", "assay": "Decrease of Cdk2 expression in human HCT116 cells after 24 hrs by immunoblotting", "type": "functional, cell-based", "method_in_brief": "as §1"}, "[18]": {"system": "HCT-116", "assay": "Cytotoxicity against human HCT116 cells expressing p21 siRNA at 10 uM after 24 hrs by trypan blue staining", "type": "functional, cell-based", "method_in_brief": "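Cells plated at 5 × 10^4 per well and transfected 4 h with 100 nM p21 or scrambled siRNA in OPTI-MEM, then grown 24 h in complete medium. Exposed to 10 μM for 24 h. Viability by trypan blue exclusion and direct counting. Means ± SD, three experiments in triplicate, compared with the scrambled-siRNA group.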"}, "[19]": {"system": "SW-620", "assay": "Cell cycle arrest in human SW620 cells assessed as accumulation at G2/M phase at 1 uM after 48 hrs using propidium iodide staining by flow cytometry (reference value: 9.1 +/- 0.3%)", "type": "functional"}, "[20]": {"system": "HCT-116", "assay": "Induction of apoptosis in human HCT116 cells at 10 uM after 48 hrs using Annexin V-FITC and propidium iodide staining by flow cytometry (reference value: 7.6 +/- 3%)", "type": "functional", "method_in_brief": "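Subconfluent cells in RPMI 1640 + 10% FBS treated with 0–10 μM for 48 h. Harvested cells incubated 10 min with FITC-annexin V/PI, then analysed by flow cytometry (488/525 nm for annexin V-FITC, 488/675 nm for PI). Reported as % apoptotic cells, means ± SD of three experiments in triplicate.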"}, "[21]": {"system": "HCT-116", "assay": "Cytotoxicity against human HCT116 cells assessed as cell viability at 0.1 to 2 uM after 24 to 72 hrs", "type": "functional, cell-based", "method_in_brief": "as §2"}, "[22]": {"system": "HCT-116", "assay": "Antitumor activity against human HCT116 cells xenografted in BALB/c-nude mouse assessed as reduction of tumor weight at 100 mg/kg, po administered every other day from day 2 to 21 (reference value: 469 mg)", "type": "functional", "method_in_brief": "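Male BALB/c-nude mice; 2 × 10^6 tumour cells in 0.2 mL PBS injected intradermally into the flank on day 0, n = 10 per group. Oral dosing every other day for 3 weeks, starting 2 days after inoculation. Caliper tumour volume = (width)2 × length/2, measured periodically. Tumours excised and weighed at day 21. Means ± SE.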"}, "[23]": {"system": "HCT-116", "assay": "Cell cycle arrest in human HCT116 cells assessed as accumulation at S phase at 0.5 uM after 48 hrs using propidium iodide staining by flow cytometry (reference value: 36.3 +/- 1.7%)", "type": "functional"}, "[24]": {"system": "SW-620", "assay": "Cytotoxicity against human SW620 cells expressing p21 siRNA at 10 uM after 24 hrs by trypan blue staining", "type": "functional, cell-based", "method_in_brief": "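Cells plated at 5 × 10^4 per well and transfected with 100 nM scrambled or p21 siRNA in OPTI-MEM for 4 h. Complete RPMI medium was added and cells grown a further 24 h, then exposed to 10 μM for 24 h. Viability measured by direct count after trypan blue staining. Morphology viewed by phase-contrast at 200×. Means ± SD, three experiments in triplicate.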"}, "[25]": {"system": "HCT-116", "assay": "Cell cycle arrest in human HCT116 cells assessed as accumulation at S phase at 1 uM after 48 hrs using propidium iodide staining by flow cytometry (reference value: 36.3 +/- 1.7%)", "type": "functional"}, "[26]": {"system": "HCT-116", "assay": "Cytotoxicity against human HCT116 cells at 0.1 to 10 uM", "type": "functional, cell-based", "conditions": "TDE = time-dependent effect", "method_in_brief": "as §2"}}, "note": "pIC50: −log10 of the molar value. The source made the active and inactive calls. The rule behind the calls is not given here.", "data": [{"smiles": "CC(C)c1cccc(=O)c(O)c1", "note": "[HINOKITIOL]", "values": [{"measurement": "Activity", "setting": "[1]", "result": 34.4, "unit": "%"}, {"measurement": "Activity", "setting": "[2]", "result": "Dose-dependent effect"}, {"measurement": "Activity", "setting": "[3]", "result": 48.3, "unit": "%"}, {"measurement": "Activity", "setting": "[4]", "result": "tde"}, {"measurement": "Activity", "setting": "[5]", "result": "Dose-dependent effect"}, {"measurement": "Activity", "setting": "[6]", "result": "Dose-dependent effect"}, {"measurement": "Activity", "setting": "[7]", "result": 7.2, "unit": "%"}, {"measurement": "Activity", "setting": "[8]", "result": 43.1, "unit": "%"}, {"measurement": "Activity", "setting": "[9]", "result": 56.5, "unit": "%"}, {"measurement": "Activity", "setting": "[10]", "result": 53.8, "unit": "%"}, {"measurement": "Activity", "setting": "[11]", "result": "Dose-dependent effect"}, {"measurement": "inhibition of growth at 10 µM", "setting": "[12]", "result": 63, "unit": "%"}, {"measurement": "Activity", "setting": "[13]", "result": 51.9, "unit": "%"}, {"measurement": "inhibition of viability at 10 µM", "setting": "[14]", "result": 27, "unit": "%"}, {"measurement": "Activity", "setting": "[15]", "result": 44.6, "unit": "%"}, {"measurement": "pIC50", "setting": "[16]", "result": 5.36}, {"measurement": "growth inhibition (GI)", "setting": "[16]", "result": "Dose-dependent effect"}, {"measurement": "Activity", "setting": "[17]", "result": "Dose-dependent effect"}, {"measurement": "Activity", "setting": "[18]", "result": "inactive"}, {"measurement": "Activity", "setting": "[19]", "result": 6.8, "unit": "%"}, {"measurement": "Activity", "setting": "[20]", "result": 24.7, "unit": "%"}, {"measurement": "Activity", "setting": "[21]", "result": "Active"}, {"measurement": "Activity", "setting": "[22]", "result": 245, "unit": "mg"}, {"measurement": "Activity", "setting": "[23]", "result": 35.4, "unit": "%"}, {"measurement": "Activity", "setting": "[24]", "result": "inactive"}, {"measurement": "Activity", "setting": "[25]", "result": 37.2, "unit": "%"}, {"measurement": "Activity", "setting": "[26]", "result": "tde"}]}]}
